We go through six compounds from ChEMBL document CHEMBL1157252, “Antibacterial galloylated alkylphloroglucinol glucosides from myrtle (Myrtus communis)” (2006).

Assay [1] relates to Staphylococcus aureus. As to the kind of experiment: Antibacterial activity against multidrug-resistant Staphylococcus aureus SA-1199B overexpressing NorA efflux transporter after 18 hrs by microtiter plate method. It is filed as functional. In a few lines:
(§1)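 Broth microdilution MIC. Strains were grown on nutrient agar for 24 h at 37 °C. Inoculum was made to the 0.5 McFarland standard in normal saline and diluted to a final 5 × 10^5 cfu/mL. Plates were incubated for 18 h at 37 °C. MIC was taken as the lowest concentration with no observed growth, determined in duplicate.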

Assay [2] concerns Staphylococcus aureus. As to the kind of experiment: Antibacterial activity against methicillin-resistant Staphylococcus aureus XU212 expressing TetK efflux pump and MecA after 18 hrs by microtiter plate method. It is filed as functional. In a few lines: as §1
In assay [3] the test system is Staphylococcus aureus. The experiment in a line: Antibacterial activity against epidemic methicillin-resistant Staphylococcus aureus 15 expressing MecA after 18 hrs by microtiter plate method. It is filed as functional. In a few lines:
as §1

Assay [4] deals with Staphylococcus aureus. The experiment in a line: Antibacterial activity against methicillin-susceptible Staphylococcus aureus ATCC 25923 after 18 hrs by microtiter plate method. It is filed as functional. To be noted: for MIC: ATCC 25923, 18 h. In a few lines:
as §1

Assay [5] has as its system Staphylococcus aureus. As to the kind of experiment: Antibacterial activity against Staphylococcus aureus RN4220 expressing MsrA efflux transporter after 18 hrs by microtiter plate method. It is filed as functional. The settings on record: for MIC: RN4220, 18 h. In a few lines: as §1
In assay [6] the test system is Staphylococcus aureus. The experiment in a line: Antibacterial activity against Staphylococcus aureus RN4220 expressing MsrA efflux transporter at 256 ug/mL after 18 hrs by microtiter plate method. It is filed as functional, organism-based. In a few lines: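 Strain pre-grown on nutrient agar for 24 h at 37 °C. Inoculum matched to the 0.5 McFarland standard in normal saline and diluted to a final 5 × 10^5 cfu/mL in microtiter wells. Plates incubated 18 h at 37 °C. MIC taken as the lowest concentration with no bacterial growth, determined in duplicate.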

Assay [7] has as its system Staphylococcus aureus. As to the kind of experiment: Antibacterial activity against epidemic methicillin-resistant Staphylococcus aureus 15 expressing MecA at 256 ug/mL after 18 hrs by microtiter plate method. It is filed as functional, organism-based.
Assay [8] concerns Staphylococcus aureus. The experiment in a line: Antibacterial activity against methicillin-resistant Staphylococcus aureus XU212 expressing TetK efflux pump and MecA at 256 ug/mL after 18 hrs by microtiter plate method. It is filed as functional, organism-based.
Assay [9] deals with Staphylococcus aureus. As to the kind of experiment: Antibacterial activity against multidrug-resistant Staphylococcus aureus SA-1199B overexpressing NorA efflux transporter at 256 ug/mL after 18 hrs by microtiter plate method. It is filed as functional, organism-based.

In brackets after ≈: the same amount, converted by molar mass. Activity calls are given as the source filed them.

Turning to `CC1(C)C=C2C(=O)C(C)(C)C(=O)C(C)(C)C2(O)OO1` (stereo not drawn), the result with Staphylococcus aureus [1], in the assay on Staphylococcus aureus [2], with Staphylococcus aureus [3], in the assay on Staphylococcus aureus [4] and in the assay on Staphylococcus aureus [5] was inactive.

For the compound `CC(C)=C[C@]1(O)C(=O)C(C)(C)C(=O)C(C)(C)[C@@H]1O[C@@H]1O[C@H](COC(=O)c2cc(O)c(O)c(O)c2)[C@@H](O)[C@H](O)[C@H]1O`, the result in the assay with Staphylococcus aureus [6], in the assay with Staphylococcus aureus [7], with Staphylococcus aureus [8] and in the assay on Staphylococcus aureus [9] was inactive.

What is called MIC is the smallest concentration in the dilution series that meets the test's criterion for growth inhibition. The low end stands for inhibition by little substance, the high end for a need for much substance. `CCn1cc(C(=O)O)c(=O)c2cc(F)c(N3CCNCC3)cc21` [NORFLOXACIN]: the minimum inhibitory concentration (MIC) in the assay on Staphylococcus aureus [1] stood at 32 µg/mL (≈ 100 µM); with Staphylococcus aureus [2] it was 4 µg/mL (≈ 12.5 µM); in the assay with Staphylococcus aureus [3], 0.5 µg/mL (≈ 1.57 µM); against Staphylococcus aureus [4], 1 µg/mL (≈ 3.13 µM); against Staphylococcus aureus [5], 2 µg/mL (≈ 6.26 µM).

On to `CC(C)C[C@]1(O)C(=O)C(C)(C)C(=O)C(C)(C)[C@@H]1O[C@@H]1O[C@H](COC(=O)c2cc(O)c(O)c(O)c2)[C@@H](O)[C@H](O)[C@H]1O` [GALLOMYRTUCOMMULONE A], for which the minimum inhibitory concentration (MIC) against Staphylococcus aureus [1] came to 256 µg/mL (≈ 449 µM); in the assay with Staphylococcus aureus [2], 256 µg/mL (≈ 449 µM); against Staphylococcus aureus [3], 128 µg/mL (≈ 224 µM); with Staphylococcus aureus [4] it was 128 µg/mL (≈ 224 µM); against Staphylococcus aureus [5], 128 µg/mL (≈ 224 µM).

In the case of `CC(C)CC1(O)C(=O)C(C)(C)C(O[C@@H]2O[C@H](COC(=O)c3cc(O)c(O)c(O)c3)[C@@H](O)[C@H](O)[C@H]2O)C(C)(C)C1=O` (stereo partly drawn) [GALLOMYRTUCOMMULONE B], the minimum inhibitory concentration (MIC) in the assay with Staphylococcus aureus [1] turned out to be 128 µg/mL (≈ 224 µM); in the assay with Staphylococcus aureus [2], 128 µg/mL (≈ 224 µM); with Staphylococcus aureus [3] it was 128 µg/mL (≈ 224 µM); against Staphylococcus aureus [4], 64 µg/mL (≈ 112 µM); in the assay on Staphylococcus aureus [5], 128 µg/mL (≈ 224 µM).

On to `CC(C)=C[C@@]1(O)C(=O)C(C)(C)C(=O)C(C)(C)[C@@H]1O[C@@H]1O[C@H](COC(=O)c2cc(O)c(O)c(O)c2)[C@@H](O)[C@H](O)[C@H]1O`, for which the outcome in the assay on Staphylococcus aureus [6], with Staphylococcus aureus [7], in the assay with Staphylococcus aureus [8] and with Staphylococcus aureus [9] was inactive.
